Source: ChEMBL document CHEMBL3120099, “Novel S1P(1) receptor agonists--part 2: from bicyclo[3.1.0]hexane-fused thiophenes to isobutyl substituted thiophenes” (J Med Chem, 2014)

Tests used:
[1] = molecular target: Sphingosine 1-phosphate receptor 1 (Homo sapiens, UniProt P21453); assay: Agonist activity at human recombinant S1P1 receptor expressed in CHO cells assessed as membrane-bound 35S-GTPgammaS incubated 30 mins prior to substrate addition measured after 1 hr by topcount scintillation counting analysis; format: functional, cell-based
[2] = molecular target: Sphingosine 1-phosphate receptor 3 (Homo sapiens, UniProt Q99500); assay: Agonist activity at human recombinant S1P3 receptor expressed in CHO cells assessed as membrane-bound 35S-GTPgammaS incubated 30 mins prior to substrate addition measured after 1 hr by topcount scintillation counting analysis; format: functional, cell-based
[3] = system: Rattus norvegicus; assay: Lymphopenic activity in Wistar rat assessed as reduction in blood lymphocyte count at 10 mg/kg, po after 24 hrs; format: functional
Summary of the method: (§1)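 Normotensive male Wistar rats given 1–10 mg/kg by gavage in 5% DMSO/7.5% succinylated gelatin. Blood taken before and 3, 6 and 24 h after dosing, with later times for some compounds. Lymphocytes counted by hematology analyzer. % LC change calculated per animal relative to the predose value (=100%). Mean ± SEM.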

[4] = system: Rattus norvegicus; assay: Lymphopenic activity in Wistar rat assessed as reduction in blood lymphocyte count at 10 mg/kg, po after 6 hrs; format: functional; parameters: scale not given: the % may be the effect or the level left; summary of the method: as §1
[5] = system: Rattus norvegicus; assay: Lymphopenic activity in Wistar rat assessed as reduction in blood lymphocyte count at 10 mg/kg, po after 3 hrs; format: functional; parameters: scale not given: the % may be the effect or the level left; summary of the method: as §1
[6] = species: Homo sapiens; assay: Selectivity ratio of EC50 for human recombinant S1P3 receptor to EC50 for human recombinant S1P1 receptor
Summary of the method: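 GDP was 1 μM for S1P1 and 3 μM for S1P3. Compounds (up to 10 μM) were preincubated 30 min at rt, then incubated 1 h at rt. Bound label was counted after filtration. 10 μM S1P defined maximum. EC50s are geometric means of ≥3 independent duplicate runs.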

[7] = Plasma concentration in Wistar rat at 10 mg/kg, po after 24 hrs; format: ADME, organism-based; parameters: dose 10 mg/kg, route oral
[8] = Plasma concentration in Wistar rat at 10 mg/kg, po after 6 hrs; format: ADME, organism-based; parameters: dose 10 mg/kg, route oral
[9] = Plasma concentration in Wistar rat at 10 mg/kg, po after 3 hrs; format: ADME, organism-based; parameters: dose 10 mg/kg, route oral
[10] = Cmax in Wistar rat mesenteric lymph at 10 mg/kg, po; format: ADME, organism-based, Mesenteric lymph node; parameters: dose 10 mg/kg, route oral
Summary of the method: (§2)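 Male Wistar rats given 10 mg/kg orally in 5% DMSO/succinylated gelatin. At selected times, anesthesia with thiobutobarbital 150 mg/kg ip, laparotomy and thoracic lymph duct catheter. Mesenteric lymph collected for at least 10 min, with a plasma sample at mid-collection. Methanol precipitation, then LC-MS-MS with internal standard.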

[11] = Tmax in Wistar rat mesenteric lymph at 10 mg/kg, po; format: ADME, organism-based, Mesenteric lymph node; parameters: dose 10 mg/kg, route oral; summary of the method: as §2
[12] = AUC (0 to 24 hrs) in Wistar rat mesenteric lymph at 10 mg/kg, po; format: ADME, organism-based, Mesenteric lymph node; parameters: time < 24 hr, dose 10 mg/kg, route oral; settings: in vivo
[13] = Lipophilicity, log D of the compound at pH 7.4; format: physicochemical; settings: buffer
[14] = Cmax in Wistar rat plasma at 10 mg/kg, po; format: ADME, organism-based; parameters: dose 10 mg/kg, route oral; summary of the method: as §2
[15] = Tmax in Wistar rat plasma at 10 mg/kg, po; format: ADME, organism-based; parameters: dose 10 mg/kg, route oral; summary of the method: as §2
[16] = system: Plasma; assay: AUC (0 to 24 hrs) in Wistar rat plasma at 10 mg/kg, po; format: ADME, organism-based; parameters: time < 24 hr, dose 10 mg/kg, route oral; settings: in vivo
[17] = system: Rattus norvegicus; assay: Lymphopenic activity in Wistar rat assessed as reduction in blood lymphocyte count at 10 mg/kg, po after 72 hrs; format: functional; parameters: scale not given: the % may be the effect or the level left; summary of the method: as §1
[18] = system: Rattus norvegicus; assay: Lymphopenic activity in Wistar rat assessed as reduction in blood lymphocyte count at 10 mg/kg, po after 144 hrs; format: functional; parameters: scale not given: the % may be the effect or the level left; summary of the method: as §1

Sphingosine 1-phosphate receptor 1, sequence (P21453 whole entry): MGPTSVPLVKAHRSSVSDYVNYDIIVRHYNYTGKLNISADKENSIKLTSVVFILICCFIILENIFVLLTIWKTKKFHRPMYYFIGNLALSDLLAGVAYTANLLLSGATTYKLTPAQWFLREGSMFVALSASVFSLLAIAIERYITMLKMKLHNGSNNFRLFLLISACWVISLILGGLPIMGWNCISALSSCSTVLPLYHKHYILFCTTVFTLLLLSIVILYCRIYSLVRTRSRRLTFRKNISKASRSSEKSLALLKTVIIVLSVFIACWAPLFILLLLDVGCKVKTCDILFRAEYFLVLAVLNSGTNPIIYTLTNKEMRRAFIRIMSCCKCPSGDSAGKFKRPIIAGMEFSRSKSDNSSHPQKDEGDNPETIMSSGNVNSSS
Sphingosine 1-phosphate receptor 3, sequence (Q99500 whole entry): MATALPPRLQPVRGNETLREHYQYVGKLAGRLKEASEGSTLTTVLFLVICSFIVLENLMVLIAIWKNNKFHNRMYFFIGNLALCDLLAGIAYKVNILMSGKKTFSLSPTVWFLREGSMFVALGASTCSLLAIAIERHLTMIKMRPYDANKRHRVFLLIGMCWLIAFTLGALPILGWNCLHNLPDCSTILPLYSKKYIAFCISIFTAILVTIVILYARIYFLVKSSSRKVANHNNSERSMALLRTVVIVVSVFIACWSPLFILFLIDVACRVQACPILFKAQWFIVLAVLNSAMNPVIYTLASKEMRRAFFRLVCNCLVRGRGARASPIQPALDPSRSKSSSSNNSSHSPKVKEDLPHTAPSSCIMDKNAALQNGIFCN

Row | SMILES | EC50 [1] | EC50 [2] | also measured
1 | CCc1cc(CCC(=O)c2sc(OC)c3c2CCC(C)(C)C3)cc(C)c1OCC(O)CNC(=O)CO (racemic) | 0.0013 µM | 3.91 µM | –
2 | Cc1cc(CCC(=O)c2sc(C)c3c2CCC(C)(C)C3)cc(C)c1O | 0.021 µM | > 10 µM | –
3 | Cc1cc(CCC(=O)c2sc(C)c3c2CCC(C)(C)C3)cc(C)c1OCC(O)CNC(=O)CO (racemic) | 0.0005 µM | 0.392 µM | –
4 | CCc1sc(C(=O)CCc2cc(C)c(OC[C@@H](O)CO)c(C)c2)c2c1CC(CC)(CC)CC2 | 0.0004 µM | 0.025 µM | –
5 | CCCc1sc(C(=O)CCc2cc(C)c(OC[C@@H](O)CNC(=O)CO)c(CC)c2)c2c1CC(C)(C)CC2 | 0.0013 µM | 0.025 µM | –
6 | CCc1cc(-c2noc(-c3sc(OC)c4c3CCC(C)(C)C4)n2)cc(C)c1OC[C@@H](O)CNC(=O)CO | 0.0018 µM | 0.083 µM | –
7 | Cc1cc(-c2noc(-c3sc(C)c(CC(C)C)c3C)n2)cc(C)c1OCC(O)CNC(=O)CO (racemic) | 0.0005 µM | 0.074 µM | % change in blood lymphocyte count from predose [3]: -93%; Activity [4]: -86%; Activity [5]: -78%
8 | Cc1cc(-c2noc(-c3cc(CC(C)C)c(C)s3)n2)cc(C)c1OCC(O)CNC(=O)CO (racemic) | 0.0015 µM | 0.236 µM | % change in blood lymphocyte count from predose [3]: -91%; Activity [4]: -78%; Activity [5]: -77%
9 | CCc1sc(C(=O)CCc2cc(C)c(OC[C@@H](O)CO)c(C)c2)c2c1CC1(CC2)CC1 | 0.0011 µM | 0.819 µM | –
10 | CCc1sc(C(=O)CCc2cc(C)c(OC[C@@H](O)CO)c(C)c2)c2c1CCCC2 | 0.02 µM | 3.83 µM | –
11 | CCc1ccc(-c2nc(-c3cc(C)c(OC[C@@H](O)CNC(=O)CO)c(C)c3)no2)s1 | – | – | % change in blood lymphocyte count from predose [3]: 12%; Activity [4]: -77%; Activity [5]: -73%
12 | CCc1cc(-c2noc(-c3scc4c3CCC(C)(C)C4)n2)cc(C)c1OCC(O)CNC(=O)CO (racemic) | 0.0017 µM | 0.314 µM | Ratio EC50 [6]: 100
13 | CCc1cc(-c2noc(-c3sc(CC)c4c3CCCC4)n2)cc(C)c1OC[C@@H](O)CNC(=O)CO | 0.0009 µM | 0.172 µM | –
14 | Cc1cc(CCC(=O)c2sc(C)c3c2CCC(C)(C)C3)cc(C)c1OCCO | 0.019 µM | 4.45 µM | –
15 | CCc1sc(C(=O)CCc2cc(C)c(OCC(O)CO)c(C)c2)c2c1C[C@@H](O)CC2 (mixture of isomers) | 0.86 µM | > 10 µM | –
16 | Cc1cc(CCC(=O)c2sc(C)c3c2CCC(C)(C)C3)cc(C)c1CCC(=O)O | 0.021 µM | > 10 µM | –
17 | Cc1cc(CCC(=O)c2ccc(CC(C)C)s2)cc(C)c1OCC(O)CNC(=O)CO (racemic) | 0.0077 µM | 0.59 µM | –
18 | Cc1cc(CCC(=O)c2sc(C)c3c2CCC(C)(C)C3)cc(C)c1OCCCNCCO | 0.048 µM | > 10 µM | –
19 | CCc1cc(-c2noc(-c3sc(CC)c4c3CCC(CC)(CC)C4)n2)cc(C)c1OC[C@@H](O)CNC(=O)CO | 0.006 µM | 0.0012 µM | –
20 | CCc1ccc(-c2nc(-c3cc(C)c(OCC(O)CNC(=O)CO)c(C)c3)no2)s1 (racemic) | 0.0043 µM | 1.86 µM | concentration at 24 h [7]: < 2 ng/mL; concentration at 6 h [8]: 190 ng/mL; concentration at 3 h [9]: 490 ng/mL
21 | CCc1sc(C(=O)CCc2cc(C)c(OC[C@@H](O)CO)c(C)c2)c2c1CC(C)(C)CC2 | 0.0004 µM | 0.126 µM | –
22 | CCc1sc(C(=O)CCc2cc(C)c(OCC(O)CO)c(C)c2)c2c1C[C@@H](N(C)C)CC2 (mixture of isomers) | 1.6 µM | > 10 µM | –
23 | CCc1cc(-c2noc(-c3sc(CC)c4c3CCC(C)(C)C4)n2)cc(C)c1OCCNCCC(=O)O | 0.0014 µM | 0.0058 µM | Cmax [10]: 9530 ng/mL; Tmax [11]: 0.75 h; AUC [12]: 60400 ng·h/mL; logD [13]: 4.9; Cmax [14]: 813 ng/mL; Tmax [15]: 8 h; AUC [16]: 16300 ng·h/mL
24 | Cc1cc(-c2noc(-c3sc(C)c4c3CCC(C)(C)C4)n2)cc(C)c1OCC(O)CNC(=O)CO (racemic) | 0.0016 µM | 0.015 µM | % change in blood lymphocyte count from predose [3]: -77%; Activity [4]: -73%; Activity [5]: -70%; Activity [17]: -73%; Activity [18]: -7%
